# High-throughput results from PubChem BioAssay.
# OXTR agonist: human OXTR agonism; P30559; CHO-OTR cells, Fluo-8 calcium fluorescence; normalized: DMSO 0%, oxytocin 100%; activation, % at 3 µM; 320,000 compounds, 0.32% hits;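 active = activation above the mean of all tested compounds plus 3 SD, cutoff set per screening run, cut at about 20% in these data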;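 also: peak over basal fluorescence ratio from a 100 s FLIPR kinetic read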
# Target sequence (P30559 whole entry, looked up): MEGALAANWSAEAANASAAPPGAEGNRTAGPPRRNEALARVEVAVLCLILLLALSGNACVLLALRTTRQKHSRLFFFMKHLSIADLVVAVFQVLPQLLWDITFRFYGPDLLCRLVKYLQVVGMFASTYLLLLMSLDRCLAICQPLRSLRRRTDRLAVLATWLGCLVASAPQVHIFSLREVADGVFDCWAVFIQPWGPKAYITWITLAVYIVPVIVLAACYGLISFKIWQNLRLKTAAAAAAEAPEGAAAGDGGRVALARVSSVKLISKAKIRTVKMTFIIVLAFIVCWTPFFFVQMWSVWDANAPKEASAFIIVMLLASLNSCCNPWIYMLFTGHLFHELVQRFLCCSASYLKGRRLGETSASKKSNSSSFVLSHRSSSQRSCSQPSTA
# OXTR potentiate: potentiators of human oxytocin receptor. P30559. CHO-OTR cells, Fluo-8 calcium fluorescence, potentiator mode; 0% = oxytocin EC15, 100% = EC100. activation, % at 3 µM. 320,000 compounds, 0.061% hits. AID 2445;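 active = activation above that plate's cutoff, the mean activation of tested compounds plus 3 SD, cut at about 6.6% in these data, passing the limit was not always enough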;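 also: 100% uses oxytocin at 75 nM as the full agonist control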
#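 System: human OTR in CHO cells / Also added: sub-maximal oxytocin, roughly EC15 / Control set: EC15 oxytocin low, 75 nM oxytocin high / Schedule: 6 min compound pre-incubation at room temperature, 100 s kinetic read / Compound: single-point 3.0 µM / Replication: singlicate / Technique: Fluo-8 calcium dye fluorescence / Read-out basis: % activation of max/min ratio relative to oxytocin controls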
# V1R ag counter: V1a receptor agonism, counter-screen for OXTR agonists; 320,000 compounds, 0.25% hits; activation, % at 3 µM; P37288; CHO-V1R cells, Fluo-8 calcium fluorescence, agonist mode; 0% DMSO, 100% 3 nM vasopressin;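 active = activation above the mean activation of all tested compounds plus 3 SD, per screening run, cut at about 20% in these data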;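 also: signal is peak over basal fluorescence ratio across a 100 second FLIPR read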
# TAAR1 antag: human TAAR1 antagonism. CHO RD-HGA16 TAAR1, Fluo-8 calcium fluorescence, antagonist. Q96RJ0. inhibition, % at 3 µM. AID 624466. 360,000 compounds, 1.5% hits;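 active = inhibition above a per-plate cutoff, the mean inhibition of test compounds on that plate plus 3 SD, cut at about 49% in these data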;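 also: 0% = DMSO plus EC80 beta-PEA response and 100% = DMSO alone without agonist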
# Target sequence (Q96RJ0 whole entry, looked up): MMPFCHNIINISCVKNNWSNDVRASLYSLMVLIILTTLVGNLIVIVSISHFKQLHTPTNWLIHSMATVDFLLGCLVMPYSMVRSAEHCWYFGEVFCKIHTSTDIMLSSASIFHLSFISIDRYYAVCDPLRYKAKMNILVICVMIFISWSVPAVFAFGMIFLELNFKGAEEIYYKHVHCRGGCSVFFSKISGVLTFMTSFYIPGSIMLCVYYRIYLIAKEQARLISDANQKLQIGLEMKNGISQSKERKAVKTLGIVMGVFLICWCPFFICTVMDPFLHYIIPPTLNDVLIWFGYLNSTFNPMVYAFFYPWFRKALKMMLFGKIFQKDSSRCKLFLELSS
#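 System: CHO RD-HGA16 cells bearing hTAAR1. Reagent: EC80 β-phenethylamine stimulus. Schedule: seeding 17-24 h prior, 75-min 37 °C, 30-min RT dye loading. Signal: Fluo-8 intracellular calcium dye fluorescence, real-time kinetic reads. Read-out: % inhibition from peak post-agonist over basal fluorescence ratio. Benchmarks: vehicle wells and EC80 agonist wells. Replicates: n of 1.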
# TAAR1 ag: human TAAR1 agonism; Q96RJ0; CHO RD-HGA16 TAAR1, Fluo-8 calcium fluorescence; vehicle wells 0%, saturating PEA agonist 100%; activation, % at 3 µM; 360,000 compounds, 0.99% hits; AID 624467;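 active = activation above the mean activation of all test compounds in the run plus 3 SD, cut at about 38% in these data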
#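 System: CHO-derived RD-HGA16 cells with stable Gα16 and human TAAR1. Times: 17-24 h plating, Fluo-8 75 min 37 °C, 30 min RT. Measured by: calcium-sensitive Fluo-8 signal, excitation 470-495, emission 515-575 nm. Read-out basis: % activation relative to PEA EC100 response. Control set: DMSO and PEA EC100. Repeats: no replicates (n 1).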
# nonsel antag count: nonselective antagonism, TAAR1 counter-screen; shares compounds with TAAR1 antag; counterscreen cell line, calcium fluorescence, antagonist mode; 2,400 compounds, 77% hits; AID 651780; inhibition, % at 3 µM; in the data active = inhibition above about 22%;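 also: CHO-Ga16 host cells stimulated with ATP at an EC80 level; 0% = agonist EC80 plus vehicle and 100% = vehicle without agonist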
# TAAR1 ant conf: confirmation of human TAAR1 antagonists. TAAR1-expressing cells, fluorescence antagonist read-out. AID 651785. inhibition, % at 3 µM. shares compounds with TAAR1 antag. 2,400 compounds, 40% hits; in the data active = inhibition above about 49%;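 also: CHO-Ga16 host cells challenged with agonist PEA near its EC80; 0% = agonist at EC80 plus vehicle and 100% = vehicle with no agonist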
# Ga16 ag counter: counter-screen for TAAR1 antagonists: nonselective Ga16 agonists | shares compounds with TAAR1 antag | Ga16-expressing cells, calcium fluorescence, agonist counterscreen | activation, % at 3 µM | 2,400 compounds, 18% hits; in the data active = activation above about 12%;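 also: 0% = vehicle wells and 100% = saturating stimulus response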
# TAAR1 ag counter: TAAR1 agonism, antagonist counter-screen; shares compounds with TAAR1 antag; hTAAR1 cell line, fluorescence activation, agonist mode; 2,400 compounds, 2% hits; activation, % at 3 µM; in the data active = activation above about 37%;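 also: CHO cells stably expressing TAAR1 with calcium dye readout; 0% = DMSO vehicle and 100% = full agonist response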
# Numbers without * were called inactive; x = no result given. A selection: hits, their analogues and other compounds. The true share with any hit is near 2.3%.
SMILES,OXTR agonist,OXTR potentiate,V1R ag counter,TAAR1 antag,TAAR1 ag,nonsel antag count,TAAR1 ant conf,Ga16 ag counter,TAAR1 ag counter
COc1ccccc1-c1nc(C(=O)NCC2CCCO2)cc2c1[nH]c1ccccc12 (stereo not drawn),2,-8,0,x,x,x,x,x,x
C=CCOc1ccc(/C=C/C(=O)OCc2csc(CC(=O)Nc3ccccc3C)n2)cc1,6,-9,6,66*,4,38*,52*,8,7
NCCCC[C@H]1CNC(=O)C(=O)N1CCc1cccc2ccccc12,1,2,0,-8,13,x,x,x,x
COc1ccc(NC(=O)C2(C)CCN2C(=O)c2ccccc2CCc2ccccc2)cc1OC (stereo not drawn),x,x,x,65*,5,18,43,6,16
CCCCNc1c(-c2ccc(OC)c(Sc3ccc(OC)cc3)c2)nc2cnccn12,-1,-3,1,75*,11,23*,57*,4,8
CCC1(c2ccccc2)NC(=O)N(CC(=O)N2CCc3ccccc32)C1=O (stereo not drawn),11,-12,4,8,19,x,x,x,x
C=CCN1C[C@H](COC(=O)c2cccc(OC)c2)Oc2cccc(F)c2S1(=O)=O,x,x,x,79*,9,41*,56*,12*,9
COc1ccccc1CN(C(=O)CNC(=O)c1ccco1)C(C(=O)NCC1CCCO1)c1ccccc1 (stereo not drawn),5,-6,4,68*,17,32*,47,8,10
COc1ccc(/C=N\NC(=O)c2ccccc2)cc1COc1ccccc1,2,-7,1,32,5,x,x,x,x
CCC(=O)N1CCC1(C)C(=O)Nc1ccc(OC)c(OC)c1 (stereo not drawn),x,x,x,-9,1,x,x,x,x
CC(C)(C)OC(=O)CNC(=O)c1nc[nH]c1C(=O)NCc1ccc(CNC(=O)OC(C)(C)C)cc1,9,-19,8,70*,18,41*,54*,16*,17
CCN(CC)C(=O)c1cccc(-c2csc(C(C)(O)c3cccc(F)c3)n2)c1 (stereo not drawn),x,x,x,80*,11,43*,57*,12*,11
C=CC[C@@H](CC(=O)N[C@H](CO)Cc1ccccc1)C(=O)N[C@H](COC(=O)[C@@H](CC=C)Cc1ccc(F)cc1)Cc1c[nH]c2ccccc12,3,-10,3,86*,28,38*,51*,5,15
CC(C)c1ccc(NC(=O)[C@H](NC(=O)[C@@H]2Cc3ccccc3CN2)c2ccccc2)cc1,2,-10,3,-9,12,x,x,x,x
C=CCOc1ccc(/C=C/C(=O)OCC(=O)NCc2cccs2)cc1,3,-16,5,52*,22,29*,40,9,24
COc1cc(/C=N/Nc2nc(Nc3ccccc3)nc(-n3nc(C)cc3C)n2)cc(OC)c1OC,-2,-8,-1,64*,6,24*,38,6,7
CC1CCCCN1CCNC(=O)CN1C(=O)CSc2ccc(S(=O)(=O)N3CCCCC3)cc21 (stereo not drawn),0,-6,-1,-26,2,x,x,x,x
O=C(CCNC(=O)c1ccco1)NNC(=O)c1ccc(Br)cc1,x,x,x,-2,5,x,x,x,x
Cc1nn(-c2ccc([N+](=O)[O-])cc2)c2c1C(c1cccc(Br)c1)N1C(=N2)C(=O)Nc2ccccc21 (stereo not drawn),0,4,0,6,2,x,x,x,x
CCN(CC(=O)NCc1cccs1)C(=O)c1cccc(S(=O)(=O)N(C)C)c1,1,-3,2,0,3,x,x,x,x
O=C(NCc1ccco1)c1cccc(-c2nnc(-c3ccccc3)o2)c1,-2,4,1,62*,11,22*,42,7,10
O=C1C(=Cc2cccs2)C(=O)c2ccccc21,-3,-3,0,104*,-3,4,0,-1,4
N=C1/C(=C\c2ccc(-c3ccc(C(=O)O)cc3)o2)C(=O)N=C2SC=C(c3ccccc3)N12,x,x,x,54*,23,45*,63*,16*,14
CC1(C)CCc2cc(S(=O)(=O)N3CCN(S(=O)(=O)c4c(F)cccc4F)CC3)ccc2O1,1,-1,2,33,6,x,x,x,x
CCCNC(=O)c1cc(-c2ccc3c(c2)OCO3)on1,-1,-15,2,-14,2,x,x,x,x
SMILES,OXTR agonist,OXTR potentiate,V1R ag counter,TAAR1 antag,TAAR1 ag,nonsel antag count,TAAR1 ant conf,Ga16 ag counter,TAAR1 ag counter
COC(=O)c1cc2c(c3c4cc(C)ccc4n(S(=O)(=O)c4ccc(C)cc4)c13)C(=O)N(C)C2,x,x,x,-33,-2,x,x,x,x
CCOC(=O)c1c(C)[nH]c(C(=O)CN2C(=O)NC(C)(C)C2=O)c1C,x,x,x,-30,4,x,x,x,x
COc1ccc(C(=O)NCC(=O)OCC(=O)c2c[nH]c3ccccc23)cc1,x,x,x,3,32,x,x,x,x
COc1ccc2nc(C)cc(SCC(=O)NNC(=O)COc3cccc4ccccc34)c2c1,5,-12,3,71*,19,46*,56*,9,8
COCCn1ccc2c(OCC(=O)Nc3ccccc3OC)cccc2c1=O,-2,-11,0,58*,8,27*,41,8,5
CN(CC(=O)Nc1ccc(Cl)c(C(F)(F)F)c1)C(=O)c1cc(-c2ccncc2)nc2ccccc12,0,-5,-1,50*,9,33*,53*,10,10
c1ccc(Cn2cc(CCOCc3ccccn3)c3ccccc32)cc1,x,x,x,-27,-1,x,x,x,x
Cc1ccc(S(=O)(=O)NC2CC2)cc1[N+](=O)[O-],1,5,1,-6,3,x,x,x,x
Cc1cc(C)c(S(=O)(=O)N2CCN(C(=O)c3c(C)nn(-c4ccccc4)c3Cl)CC2)c(C)c1,x,x,x,68*,13,35*,46,8,5
O=C(Nc1ccccc1)/C(=C\c1ccc(F)cc1)NC(=O)c1ccco1,0,-10,0,1,-2,x,x,x,x
O=C(OCC(=O)N1CCOCC1)c1ccccc1OCc1ccc(Cl)cc1,-2,4,0,-9,6,x,x,x,x
